# Measurements reported in ChEMBL document CHEMBL4017544 (J Med Chem, 2017).
# The source made the active and inactive calls. The rule behind the calls is not given here.
# What was measured:
# Mus musculus [1] = assay: Renoprotective activity in db/db mouse assessed as reduction of fibrosis in glomeruli at 1 to 2 mg/kg, ip administered trice per week for 12 consecutive weeks measured at 11 weeks post dose by H/E-staining based microscopic analysis; format: functional, organism-based
# Method in brief: (§1)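 Male db/db mice, 8 weeks old, were randomized and dosed i.p. three times weekly for 12 weeks (vehicle: 5% Tween-80 in 0.9% saline; n = 6 per group). Kidneys were fixed in 4% PFA and paraffin-embedded. 5 μm sections were stained with HE, PAS or Masson's trichrome and examined at ×400.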
# Kidney [2] = assay: In vivo drug metabolism in Sprague-Dawley rat assessed as CDDO-Me formation in kidney at 30 mg/kg, ip measured at 10 mins by LC-MS/MS analysis; format: ADME, organism-based
# Method in brief: (§2)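 Rats given a single ip injection, 20 mg/kg (0.04 mmol) of CDDO-Me or 30 mg/kg (0.04 mmol) of the prodrug; heart, kidney and liver collected over time; parent compound and liberated CDDO-Me measured by LC-MS/MS.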
# Mus musculus [3] = assay: Renoprotective activity in db/db mouse assessed as […] in number of intraglomerular mesangial cells at 1 to 2 mg/kg, ip administered trice per week for 12 consecutive weeks measured at 11 weeks post dose by H/E-staining based microscopic analysis; format: functional, organism-based; method in brief: as §1
# [4] = molecular target: Kelch-like ECH-associated protein 1 (Homo sapiens) (UniProt Q14145); assay: Inhibition of Keap1/Nrf2 (unknown origin) interaction transfected in HEK293 cells assessed as increase in cytosolic NQO1 levels after 48 hrs by Western blot analysis; format: cell-based
# Chain of Kelch-like ECH-associated protein 1 (Homo sapiens) (Q14145 whole entry): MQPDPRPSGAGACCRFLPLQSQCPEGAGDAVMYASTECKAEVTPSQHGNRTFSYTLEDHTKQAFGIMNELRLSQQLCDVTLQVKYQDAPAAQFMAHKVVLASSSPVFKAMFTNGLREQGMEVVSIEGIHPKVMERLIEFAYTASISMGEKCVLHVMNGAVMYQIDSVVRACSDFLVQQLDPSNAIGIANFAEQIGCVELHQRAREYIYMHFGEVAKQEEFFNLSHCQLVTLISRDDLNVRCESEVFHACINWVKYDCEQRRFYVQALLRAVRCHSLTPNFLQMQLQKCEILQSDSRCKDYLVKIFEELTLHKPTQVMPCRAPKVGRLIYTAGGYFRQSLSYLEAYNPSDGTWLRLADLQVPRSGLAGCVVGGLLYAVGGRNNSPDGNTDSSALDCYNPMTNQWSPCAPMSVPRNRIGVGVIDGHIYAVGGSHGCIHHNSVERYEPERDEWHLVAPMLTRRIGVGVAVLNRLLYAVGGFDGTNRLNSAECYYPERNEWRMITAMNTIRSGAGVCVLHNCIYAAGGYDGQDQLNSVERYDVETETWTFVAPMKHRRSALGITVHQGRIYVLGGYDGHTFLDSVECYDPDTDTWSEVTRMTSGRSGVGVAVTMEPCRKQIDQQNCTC
# Method in brief: (§3)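 HEK293 cells grown in high-glucose DMEM with 10% FBS were treated in triplicate at 200 or 1000 nM for 48 h. Nuclear and cytosolic Nrf2, HO-1 and cytoplasmic NQO1 were measured by western blot with specific antibodies, with TBP and β-actin among the probed proteins. The nuclear/cytosolic Nrf2 ratio was derived from these blots. Three independent experiments, mean ± SD.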
# Mus musculus [5] = assay: Antidiabetic nephropathic activity in db/db mouse assessed as increase in urinary creatinine at 1 to 2 mg/kg, ip administered thrice per week for 12 consecutive weeks measured at 24 hrs post 11 week administration; format: functional, organism-based
# Method in brief: (§4)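 Male db/db mice, 8 weeks old, randomized; ip vehicle (5% Tween-80 in 0.9% saline) or drug three times weekly for 12 weeks, n = 6 per group. After 11 weeks, 24 h urine collected for volume, albumin and creatinine, with UACR calculated; blood then sampled for plasma BUN and uric acid. Mean ± SD, one-way ANOVA with Tukey test.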
# Mus musculus [6] = assay: Toxicity in db/db mouse assessed as effect on water consumption at 1 to 2 mg/kg, ip administered thrice per week for 12 consecutive weeks measured every other day; format: organism-based; conditions: in vivo
# Method in brief: (§5)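 Male db/db mice (8 weeks old, specific pathogen-free, normal chow and filtered water ad libitum) were randomized and dosed i.p. three times weekly for 12 consecutive weeks; vehicle was 5% Tween-80 in 0.9% saline. Body weight and food and water consumption were recorded every other day.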
# [7] = Drug level in Sprague-Dawley rat kidney at 30 mg/kg, ip measured at 90 mins by LC-MS/MS analysis; format: ADME, organism-based; conditions: read-out: Drug uptake; method in brief: as §2
# Mus musculus [8] = assay: Antidiabetic nephropathic activity in db/db mouse assessed as reduction in urine albumin to creatinine ratio at 1 to 2 mg/kg, ip administered thrice per week for 12 consecutive weeks measured at 24 hrs post 11 week administration; format: functional, organism-based; method in brief: as §4
# hERG (KCNH2) = hERG (KCNH2) (Homo sapiens, UniProt Q12809); assay: Inhibition of human ERG expressed in CHO cells at 200 uM at -80 mV holding potential by patch clamp assay relative to control; format: cell-based; conditions: CHO cells expressing human ERG
# Chain of hERG (KCNH2) (Q12809 whole entry): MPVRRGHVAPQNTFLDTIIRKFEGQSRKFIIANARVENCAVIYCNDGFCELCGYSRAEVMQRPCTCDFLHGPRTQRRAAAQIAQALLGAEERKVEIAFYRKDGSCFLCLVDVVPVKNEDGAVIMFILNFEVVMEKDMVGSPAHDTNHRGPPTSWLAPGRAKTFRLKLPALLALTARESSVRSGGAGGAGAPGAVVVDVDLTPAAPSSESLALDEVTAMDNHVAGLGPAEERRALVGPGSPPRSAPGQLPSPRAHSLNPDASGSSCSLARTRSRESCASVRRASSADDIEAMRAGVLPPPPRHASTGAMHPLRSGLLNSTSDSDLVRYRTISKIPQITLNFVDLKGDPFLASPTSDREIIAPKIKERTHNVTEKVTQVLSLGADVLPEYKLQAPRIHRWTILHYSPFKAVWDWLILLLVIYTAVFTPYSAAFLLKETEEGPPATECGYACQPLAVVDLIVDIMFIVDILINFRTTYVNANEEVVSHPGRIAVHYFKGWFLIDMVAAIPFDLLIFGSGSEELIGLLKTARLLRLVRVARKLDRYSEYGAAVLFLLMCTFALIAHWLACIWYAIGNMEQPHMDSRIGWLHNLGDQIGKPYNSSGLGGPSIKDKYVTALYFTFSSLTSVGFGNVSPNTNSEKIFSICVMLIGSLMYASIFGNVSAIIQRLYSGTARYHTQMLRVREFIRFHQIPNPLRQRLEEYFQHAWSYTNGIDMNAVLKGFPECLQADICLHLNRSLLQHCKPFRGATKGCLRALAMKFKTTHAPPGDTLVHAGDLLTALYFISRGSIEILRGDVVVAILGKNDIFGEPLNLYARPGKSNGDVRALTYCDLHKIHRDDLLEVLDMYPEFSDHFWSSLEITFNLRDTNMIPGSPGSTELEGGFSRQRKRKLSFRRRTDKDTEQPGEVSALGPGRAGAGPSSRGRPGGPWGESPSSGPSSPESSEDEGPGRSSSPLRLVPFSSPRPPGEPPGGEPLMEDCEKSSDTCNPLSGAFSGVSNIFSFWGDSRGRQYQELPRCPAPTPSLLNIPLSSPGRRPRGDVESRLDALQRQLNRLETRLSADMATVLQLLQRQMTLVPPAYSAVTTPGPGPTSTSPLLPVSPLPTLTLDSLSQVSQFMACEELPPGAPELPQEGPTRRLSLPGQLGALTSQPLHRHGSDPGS
# Kidney [9] = assay: In vivo drug metabolism in Sprague-Dawley rat assessed as CDDO-Me formation in kidney at 30 mg/kg, ip measured at 30 mins by LC-MS/MS analysis; format: ADME, organism-based; conditions: 0.5 h; method in brief: as §2
# Mus musculus [10] = assay: Toxicity in db/db mouse assessed as effect on food consumption at 1 to 2 mg/kg, ip administered thrice per week for 12 consecutive weeks measured every other day; format: organism-based; conditions: in vivo; method in brief: as §5
# [11] = molecular target: Kelch-like ECH-associated protein 1 (Homo sapiens) (UniProt Q14145); assay: Inhibition of Keap1/Nrf2 (unknown origin) interaction transfected in HEK293 cells assessed as increase in cytosolic HO-1 levels after 48 hrs by Western blot analysis; format: cell-based; method in brief: as §3
# [12] = molecular target: Kelch-like ECH-associated protein 1 (Homo sapiens) (UniProt Q14145); assay: Inhibition of Keap1/Nrf2 (unknown origin) interaction transfected in HEK293 cells assessed as increase in nuclear to cytosolic Nfr2 ratio at 200 to 1000 nM after 48 hrs by Western blot analysis; format: cell-based; method in brief: as §3
# Mus musculus [13] = assay: Anti-diabetic nephropathic activity in db/db mouse assessed as reduction in plasma urea nitrogen levels at 0.65 mg/kg, ip administered trice per week for 12 consecutive weeks measured 11 weeks post dose; format: functional, organism-based; method in brief: as §4
# Mus musculus [14] = assay: Toxicity in db/db mouse assessed as effect on water consumption at 0.65 mg/kg, ip administered trice per week for 12 consecutive weeks measured every other day; format: organism-based; conditions: in vivo; method in brief: as §5
# Mus musculus [15] = assay: Renoprotective activity in db/db mouse assessed as reduction in mesangial expansion at 0.65 mg/kg, ip administered trice per week for 12 consecutive weeks measured at 11 weeks post dose by TEM microscopic analysis; format: functional, organism-based
# Method in brief: (§6)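 Male db/db mice (8 weeks old) were dosed i.p. three times weekly for 12 weeks in 5% Tween-80/0.9% saline, n = 6. Kidney tissue was fixed in 3% glutaraldehyde, cut into 80 nm ultrathin sections and examined by TEM. GBM thickness was measured at 30 random locations from three sections per kidney and averaged per mouse.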
# Mus musculus [16] = assay: Antidiabetic nephropathic activity in db/db mouse assessed as increase in urinary creatinine at 0.65 mg/kg, ip administered thrice per week for 12 consecutive weeks measured at 24 hrs post 11 week administration; format: functional, organism-based; method in brief: as §4
# Mus musculus [17] = assay: Renoprotective activity in db/db mouse assessed as reduction in fused podocytes at 0.65 mg/kg, ip administered trice per week for 12 consecutive weeks measured at 11 weeks post dose by TEM microscopic analysis; format: functional, organism-based; method in brief: as §6
# Mus musculus [18] = assay: Renoprotective activity in db/db mouse assessed as […] in number of intraglomerular mesangial cells at 0.65 mg/kg, ip administered trice per week for 12 consecutive weeks measured at 11 weeks post dose by H/E-staining based microscopic analysis; format: functional, organism-based; method in brief: as §1
# [19] = Drug level in Wistar rat kidney homogenates treated with 1-Hydroxyl-2-cyano-3-(4-(methyl-L-glutaminate-N5-yl)-benzyloxy)-12-oxo-oleana-2(3),9(11)-dien-28-oic Acid Methyl Ester assessed as GGT-mediated metabolite formation at 100 uM after 8 hrs by HPLC analysis; format: ADME, tissue-based; conditions: tissue homogenate
# Method in brief: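 Plasma, and kidney and liver homogenates in PBS, from three Wistar rats; substrate added at 100 μM at 37 °C; metabolite measured by HPLC every 60 min for 8 h; mean ± SD of three experiments.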
# [20] = molecular target: Kelch-like ECH-associated protein 1 (Homo sapiens) (UniProt Q14145); assay: Inhibition of Keap1/Nrf2 (unknown origin) interaction transfected in HEK293 cells assessed as increase in cytosolic HO-1 levels at 200 to 1000 nM after 48 hrs by Western blot analysis; format: cell-based; method in brief: as §3
# Mus musculus [21] = assay: Anti-diabetic nephropathic activity in db/db mouse assessed as reduction in plasma creatinine levels at 0.65 mg/kg, ip administered trice per week for 12 consecutive weeks measured at 11 weeks post dose; format: functional, organism-based
# [22] = Drug level in Sprague-Dawley rat kidney at 20 mg/kg, ip measured at 90 mins by LC-MS/MS analysis; format: ADME, organism-based; conditions: read-out: Drug uptake; method in brief: as §2
structure (smiles),measurement,setting,value
COC(=O)[C@@H](N)CCC(=O)Nc1ccc(COC2=C(C#N)[C@H](O)[C@]3(C)C4=CC(=O)[C@@H]5[C@@H]6CC(C)(C)CC[C@]6(C(=O)OC)CC[C@@]5(C)[C@]4(C)CC[C@H]3C2(C)C)cc1,Activity,Mus musculus [1],Active
same,Drug metabolism,Kidney [2],0.04 µg/g
same,Activity,Mus musculus [3],Active
same,inhibition,[4],Dose-dependent effect
same,Activity,Mus musculus [5],Active
same,Activity,Mus musculus [6],Non-Toxic
same,concentration at 1.5 h,[7],800 ng/g
same,Activity,Mus musculus [8],Active
same,inhibition at 200 µM,hERG (KCNH2),36.1%
same,Drug metabolism,Kidney [9],0.09 µg/g
same,Activity,Mus musculus [10],Non-Toxic
same,inhibition,[11],Dose-dependent effect
COC(=O)[C@]12CCC(C)(C)C[C@H]1[C@H]1C(=O)C=C3[C@@]4(C)C=C(C#N)C(=O)C(C)(C)[C@@H]4CC[C@@]3(C)[C@]1(C)CC2 [BARDOXOLONE METHYL],inhibition,[12],Active
same,Activity,Mus musculus [13],Active
same,Activity,Mus musculus [14],Non-Toxic
same,Activity,Mus musculus [15],Active
same,Activity,Mus musculus [16],Active
same,Activity,Mus musculus [17],Active
same,Activity,Mus musculus [18],Active
same,Drug metabolism,[19],Metabolite_Detected
same,inhibition,[20],Active
same,Activity,Mus musculus [21],Active
same,concentration at 1.5 h,[22],4520 ng/g
